In ChEMBL document CHEMBL4346665, “Synthesis and evaluation of tetrahydroquinolin-2(1H)-one derivatives as novel anti-pancreatic cancer agents via targeting autophagy” (Eur J Med Chem, 2019):
Blank lines part the entries; values can stand above or below the molecule they belong to. The source made the active and inactive calls. The calls are words filed in the database; no cut-off is given here.

Tests used:
PANC-1 [1] = test: Induction of apoptosis in human PANC1 cells in nutrient-deprived medium assessed as live cells at 10 uM incubated for 24 hrs by Annexin V-FITC/PI double staining based flow cytometric analysis (reference value: 85.75 to 96.8%); assay type: functional
Outline: (§1)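 PANC-1 cells under NDC exposed 24 h at 5.0, 10.0 or 20.0 µM. Annexin V-FITC/PI double staining, flow cytometric quantification of live, early apoptotic, late apoptotic and necrotic fractions. Arctigenin as positive control.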

PANC-1 [2] = test: Induction of apoptosis in human PANC1 cells in nutrient-deprived medium assessed as live cells at 20 uM incubated for 24 hrs by Annexin V-FITC/PI double staining based flow cytometric analysis (reference value: 85.75 to 96.8%); assay type: functional; outline: as §1
PANC-1 [3] = test: Induction of apoptosis in human PANC1 cells in nutrient-deprived medium assessed as necrotic cells at 20 uM incubated for 24 hrs by Annexin V-FITC/PI double staining based flow cytometric analysis (reference value: 0 to 2.8%); assay type: functional; outline: as §1
PANC-1 [4] = test: Induction of apoptosis in human PANC1 cells in nutrient-deprived medium assessed as necrotic cells at 5 uM incubated for 24 hrs by Annexin V-FITC/PI double staining based flow cytometric analysis (reference value: 0 to 2.8%); assay type: functional; outline: as §1
PANC-1 [5] = test: Induction of apoptosis in human PANC1 cells in nutrient-deprived medium assessed as late apoptotic cells at 20 uM incubated for 24 hrs by Annexin V-FITC/PI double staining based flow cytometric analysis (reference value: 0 to 0.9%); assay type: functional; outline: as §1
PANC-1 [6] = test: Induction of apoptosis in human PANC1 cells in nutrient-deprived medium assessed as early apoptotic cells at 20 uM incubated for 24 hrs by Annexin V-FITC/PI double staining based flow cytometric analysis (reference value: 0.22 to 14.25%); assay type: functional; outline: as §1
PANC-1 [7] = test: Induction of apoptosis in human PANC1 cells in nutrient-deprived medium assessed as late apoptotic cells at 5 uM incubated for 24 hrs by Annexin V-FITC/PI double staining based flow cytometric analysis (reference value: 0 to 0.9%); assay type: functional; outline: as §1
PANC-1 [8] = test: Growth inhibition of human PANC1 cells in nutrient-deprived medium incubated for 24 hrs by MTT assay; assay type: functional, cell-based; conditions: PANC-1, 24 h
PANC-1 [9] = test: Induction of apoptosis in human PANC1 cells in nutrient-deprived medium assessed as late apoptotic cells at 10 uM incubated for 24 hrs by Annexin V-FITC/PI double staining based flow cytometric analysis (reference value: 0 to 0.9%); assay type: functional; outline: as §1
PANC-1 [10] = test: Induction of apoptosis in human PANC1 cells in nutrient-deprived medium assessed as necrotic cells at 10 uM incubated for 24 hrs by Annexin V-FITC/PI double staining based flow cytometric analysis (reference value: 0 to 2.8%); assay type: functional; outline: as §1
PANC-1 [11] = test: Growth inhibition of human PANC1 cells in nutrient-rich medium at 10 uM incubated for 24 hrs by MTT assay (reference value: 0.0 +/- 3.8%); assay type: functional; conditions: PANC-1, 24 h
PANC-1 [12] = test: Induction of apoptosis in human PANC1 cells in nutrient-deprived medium assessed as early apoptotic cells at 5 uM incubated for 24 hrs by Annexin V-FITC/PI double staining based flow cytometric analysis (reference value: 0.22 to 14.25%); assay type: functional; outline: as §1
PANC-1 [13] = test: Induction of apoptosis in human PANC1 cells in nutrient-deprived medium assessed as early apoptotic cells at 10 uM incubated for 24 hrs by Annexin V-FITC/PI double staining based flow cytometric analysis (reference value: 0.22 to 14.25%); assay type: functional; outline: as §1
PANC-1 [14] = test: Induction of apoptosis in human PANC1 cells in nutrient-deprived medium assessed as live cells at 5 uM incubated for 24 hrs by Annexin V-FITC/PI double staining based flow cytometric analysis (reference value: 85.75 to 96.8%); assay type: functional; outline: as §1
PANC-1 [15] = test: Growth inhibition of human PANC1 cells in nutrient-deprived medium at 10 uM incubated for 24 hrs by MTT assay (reference value: 0.0 +/- 1.9%); assay type: functional; conditions: PANC-1, 24 h
PANC-1 [16] = test: Induction of autophagy in human PANC1 cells in nutrient-deprived medium assessed as reduction in mean intensity of LC3 at 10 uM incubated for 24 hrs by DAPI staining based confocal microscopic analysis; assay type: functional, cell-based
Outline: (§2)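 LC3-transfected PANC-1 cells under NNC, NDC, or NDC plus 10 µM compound. Cells co-labeled for LC3B and DAPI and imaged by confocal microscopy. LC3 puncta number, percentage area and mean intensity quantified.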

[17] = Toxicity in human PANC1 cells xenografted in nude mouse assessed as pathological changes in liver at 20 mg/kg, ip administered daily for 4 weeks post tumor inoculation by hematoxylin and eosin staining based assay; assay type: organism-based; conditions: in vivo, 672 h
Outline: (§3)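 PANC-1 xenografts in nude mice. Dosing daily at 5, 10 or 20 mg/kg/day for 30 days, or 30 mg/kg every three days for the gemcitabine reference. Tumor volume from diameters and tumor weight at end of study. Body weight monitored, kidney and liver examined. T1-weighted MRI on day 30 with Gd-DTPA contrast via tail vein. Mean ± S.D., n = 5, vs control group.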

PANC-1 [18] = test: Inhibition of autophagy in human PANC1 cells in nutrient-deprived medium assessed as reduction in LC3-2 expression level at 10 uM incubated for 1 to 6 hrs by Western blot analysis
[19] = Toxicity in human PANC1 cells xenografted in nude mouse assessed as mortality at 5 to 20 mg/kg, ip administered daily for 4 weeks post tumor inoculation; assay type: organism-based; conditions: in vivo, 672 h
Outline: (§4)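 PANC-1 xenografts in nude mice, 5 per group. Daily injections of 5, 10 or 20 mg/kg for 30 days. Gemcitabine reference arm dosed at 30 mg/kg every three days, compared with untreated controls. Body weight tracked through dosing and deaths recorded. Tumour diameters measured over time and tumours weighed at endpoint. Kidneys and liver examined for lesions.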

[20] = Cytotoxicity against mouse NCTC-1469 cells up to 20 uM incubated for 24 hrs by MTT assay; assay type: cell-based
PANC-1 [21] = test: Inhibition of autophagy in human PANC1 cells in nutrient-deprived medium assessed as accumulation of SQSTM1 protein at 10 uM incubated for 1 to 6 hrs by Western blot analysis
PANC-1 [22] = test: Antitumor activity against human PANC1 cells xenografted in nude mouse assessed as reduction in tumor size at 20 mg/kg, ip administered daily for 4 weeks post tumor inoculation and observed on day 9; assay type: functional; outline: as §3
PANC-1 [23] = test: Induction of autophagy in human PANC1 cells in nutrient-deprived medium assessed as reduction in percentage area of LC3 at 10 uM incubated for 24 hrs by DAPI staining based confocal microscopic analysis; assay type: functional, cell-based; outline: as §2
PANC-1 [24] = test: Inhibition of colony formation in human PANC1 cells in nutrient-deprived medium treated for 24 hrs followed by compound washout and subsequent incubation for 14 days by crystal violet staining based assay; assay type: functional, cell-based
Outline: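 Clonogenic assay of PANC-1 under NDC across several concentrations. Surviving colonies counted, mean ± S.D., n = 3.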

[25] = Toxicity in human PANC1 cells xenografted in nude mouse assessed as change in body weight at 5 to 20 mg/kg, ip administered daily for 4 weeks post tumor inoculation; assay type: organism-based; conditions: in vivo, 672 h; outline: as §4
PANC-1 [26] = test: Antitumor activity against human PANC1 cells xenografted in nude mouse assessed as reduction in tumor size at 5 to 20 mg/kg, ip administered daily for 4 weeks post tumor inoculation by Gd-DTPA based T1 weighted MRI analysis; assay type: functional, organism-based; outline: as §3
PANC-1 [27] = test: Antitumor activity against human PANC1 cells xenografted in nude mouse assessed as reduction in tumor weight at 20 mg/kg, ip administered daily for 4 weeks post tumor inoculation; assay type: functional, organism-based; outline: as §3
PANC-1 [28] = test: Antitumor activity against human PANC1 cells xenografted in ip dosed nude mouse assessed as reduction in tumor size administered daily for 4 weeks post tumor inoculation and observed on day 21 to 30; assay type: functional, organism-based; outline: as §3
PANC-1 [29] = test: Antitumor activity against human PANC1 cells xenografted in nude mouse assessed as reduction in tumor size at 20 mg/kg, ip administered daily for 4 weeks post tumor inoculation and observed on day 6; assay type: functional, organism-based; outline: as §3
[30] = Toxicity in human PANC1 cells xenografted in nude mouse assessed as pathological changes in kidney at 20 mg/kg, ip administered daily for 4 weeks post tumor inoculation by hematoxylin and eosin staining based assay; assay type: organism-based; conditions: in vivo, 672 h; outline: as §3
PANC-1 [31] = test: Induction of apoptosis in human PANC1 cells in nutrient-deprived medium incubated for 24 hrs by Annexin V-FITC/PI double staining based flow cytometric analysis; assay type: functional, cell-based; outline: as §1

IC50 (PANC-1 [8]): 2.2 µM
Compound: COc1cc(C[C@H]2C(=O)OC[C@@H]2Cc2ccc(OC)c(OC)c2)ccc1O [ARCTIGENIN]
Activity (PANC-1 [1]): 4.13%
Activity (PANC-1 [2]): 2.23%
Activity (PANC-1 [3]): 6.29%
Activity (PANC-1 [4]): 6.84%
Activity (PANC-1 [5]): 90.44%
Activity (PANC-1 [6]): 1.06%
Activity (PANC-1 [7]): 83.08%
Activity (PANC-1 [9]): 89.2%
Activity (PANC-1 [10]): 5.64%
inhibition at 10 µM (PANC-1 [11]): 66.8%
Activity (PANC-1 [12]): 1.43%
Activity (PANC-1 [13]): 1.03%
Activity (PANC-1 [14]): 8.66%
inhibition at 10 µM (PANC-1 [15]): 79.1%

Compound: CC(C)=CCC/C(C)=C/CC1Cc2c(OCCCNC(=O)c3cccs3)cc(=O)n(CCCO)c2CC1(C)C (stereo not given)
Activity (PANC-1 [1]): 20.25%
Activity (PANC-1 [2]): 1.56%
Activity (PANC-1 [3]): 4.36%
Activity (PANC-1 [4]): 0.09%
Activity (PANC-1 [5]): 91.74%
Activity (PANC-1 [6]): 2.34%
Activity (PANC-1 [16]): Active
Activity [17]: Non-Toxic
Activity (PANC-1 [18]): Active
Activity (PANC-1 [7]): 26%
Activity [19]: Non-Toxic
IC50 (PANC-1 [8]): 4.9 µM
Activity [20]: Non-Toxic
Activity (PANC-1 [21]): Active
Activity (PANC-1 [22]): 71.25 mm3
Activity (PANC-1 [23]): Active
inhibition (PANC-1 [24]): Dose-dependent effect
Activity [25]: Non-Toxic
Activity (PANC-1 [9]): 38.03%
Activity (PANC-1 [26]): Active
Activity (PANC-1 [27]): Active
Activity (PANC-1 [10]): 0.14%
Activity (PANC-1 [28]): Dose-dependent effect
Activity (PANC-1 [29]): inactive
inhibition at 10 µM (PANC-1 [11]): 11.5%
Activity (PANC-1 [12]): 35.35%
Activity (PANC-1 [13]): 41.58%
Activity (PANC-1 [14]): 38.56%
inhibition at 10 µM (PANC-1 [15]): 72.8%
Activity [30]: Non-Toxic
Activity (PANC-1 [31]): Dose-dependent effect

IC50 (PANC-1 [8]): 6.8 µM
Compound: CC(C)=CCC1Cc2c(OC(=O)Nc3ccc(F)c(Cl)c3)cc(=O)n(CCCO)c2CC1(C)C (stereo not given)
inhibition at 10 µM (PANC-1 [11]): 0%
inhibition at 10 µM (PANC-1 [15]): 79.8%

IC50 (PANC-1 [8]): 7.7 µM
Compound: COc1ccccc1NC(=O)Oc1cc(=O)n(CCCO)c2c1CC(CC=C(C)C)C(C)(C)C2 (stereo not given)
inhibition at 10 µM (PANC-1 [11]): 0%
inhibition at 10 µM (PANC-1 [15]): 71.1%

IC50 (PANC-1 [8]): 7.4 µM
Compound: CC(C)=CCC/C(C)=C/CC1Cc2c(OC(=O)Nc3ccccc3F)cc(=O)n(CCCO)c2CC1(C)C (stereo not given)
inhibition at 10 µM (PANC-1 [11]): 0%
inhibition at 10 µM (PANC-1 [15]): 71.6%
